SENP8 block-1 = inhibitors of human SENP8 protease. inhibition, % at 20 µM. recombinant SENP8, Nedd8 substrate fluorescence. 360,000 compounds, 0.64% hits; in the data active means inhibition mostly above about 40%, no sharp cut-off; inactive means mostly below about 27%
SENP1 FRET inh = SENP1 (human) catalytic domain inhibition. Q9P0U3. recombinant SENP1 catalytic domain, CyPet-SUMO1-YPet FRET cleavage. inhibition, % at 10 µM. 360,000 compounds, 0.21% hits. AID 624204;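 active means inhibition at least 30% at 10 µM, raw YFP signal under a set limit, fluorescence ratio 0.5 to 1.5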;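 further: 0% = enzyme with DMSO and 100% = no enzyme wells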
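Controls: no-enzyme wells low, DMSO-plus-enzyme wells high control. Test system: human recombinant His6-tagged SENP1 catalytic domain enzyme. Reagent: SFCypet-SUMO1-SFYpet FRET protein substrate, 25 nM final. Doses: one dose per compound, 10 µM, 0.5% DMSO. Detection: FRET, CFP and YFP emission. Timing: 50 min reaction at room temperature.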
SENP8 block-2 = blocks the human protease SENP8 | Q96LD8 | inhibition, % at 10 µM | purified SENP8, Z-RLRGG-aminoluciferin cleavage, luminescence | 330,000 compounds, 1.2% hits; in the data active means inhibition above about 50%
SENP7 block = blocks the human protease SENP7; 330,000 compounds, 1.5% hits; inhibition, % at 5 µM; Q9BQF6; recombinant SENP7, Z-RLRGG-aminoluciferin luminescence, 40 min; AID 434973;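 active means inhibition above about 50% at the single test dose, limit read from the data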;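 further: plate controls were DMSO with enzyme for no effect and no enzyme buffer wells for full effect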
SENP6 inh = blocks the human protease SENP6; Q9GZR1; Recombinant SENP6 catalytic domain, aminoluciferin luminescence; inhibition, % at 10 µM; 330,000 compounds, 1.8% hits;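 active means inhibition above about 50% at the single tested dose, limit read from the data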;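 further: plate controls were DMSO wells with enzyme for no effect and DMSO wells lacking enzyme for full effect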
Target sequence (Q9GZR1 628-1112 limits assumed): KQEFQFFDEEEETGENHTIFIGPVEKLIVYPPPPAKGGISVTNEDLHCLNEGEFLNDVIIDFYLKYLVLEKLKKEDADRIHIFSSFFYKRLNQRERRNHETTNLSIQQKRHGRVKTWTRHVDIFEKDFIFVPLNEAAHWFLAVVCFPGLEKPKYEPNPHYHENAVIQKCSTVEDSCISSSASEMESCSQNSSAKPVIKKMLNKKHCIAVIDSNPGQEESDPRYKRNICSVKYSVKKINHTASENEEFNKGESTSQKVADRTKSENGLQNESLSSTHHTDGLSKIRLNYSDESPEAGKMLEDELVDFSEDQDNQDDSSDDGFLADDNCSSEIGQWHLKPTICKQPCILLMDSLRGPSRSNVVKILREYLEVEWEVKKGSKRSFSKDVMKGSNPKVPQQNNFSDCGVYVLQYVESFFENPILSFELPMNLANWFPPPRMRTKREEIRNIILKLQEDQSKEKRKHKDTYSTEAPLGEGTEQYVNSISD
SENP8 conf-1 = human SENP8 inhibition, confirmed. shares compounds with SENP7 block. Recombinant SENP8, Z-RLRGG-aminoluciferin luminescence, 60 min. inhibition, % at 12.5 µM. 6,200 compounds, 40% hits. AID 488912;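 active means mean inhibition across replicates above about 50%, limit read from the data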
SENP6 conf = confirmation of human SENP6 protease inhibitors; shares compounds with SENP7 block; recombinant SENP6, Z-RLRGG-aminoluciferin luminescence; inhibition, % at 12.5 µM; 6,200 compounds, 58% hits
SENP7 confirm = human SENP7 inhibition, confirmed. recombinant SENP7, Z-RLRGG-aminoluciferin luminescence, 40 min. shares compounds with SENP7 block. inhibition, % at 12.5 µM. AID 488917. 6,200 compounds, 69% hits
Casp3 SENP sel = caspase-3 inhibition (SENP selectivity assay). shares compounds with SENP7 block. purified caspase-3, Z-DEVD-aminoluciferin luminescence, 60 min. inhibition, % at 12.5 µM. 6,200 compounds, 60% hits. AID 488918;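 active means mean inhibition above about 50%, limit read from the data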;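 further: plate controls were enzyme with DMSO for no effect and wells without caspase-3 for full effect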
Target sequence (P42574 28-227 limits assumed): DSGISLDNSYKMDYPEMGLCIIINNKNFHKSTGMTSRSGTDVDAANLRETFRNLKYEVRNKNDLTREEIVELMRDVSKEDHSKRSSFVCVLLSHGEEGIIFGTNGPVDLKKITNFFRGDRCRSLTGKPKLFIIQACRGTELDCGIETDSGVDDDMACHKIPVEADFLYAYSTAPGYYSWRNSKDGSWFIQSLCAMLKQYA
SENP luc ctr = luminescence interference (SENP counter-screen). shares compounds with SENP7 block. Pre-incubated SENP8/Z-RLRGG-aminoluciferin, luciferase luminescence interference. inhibition, % at 12.5 µM. 6,200 compounds, 39% hits. AID 488919;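 active means mean inhibition above about 50% when retested at one dose, limit read from the data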;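 further: plate controls were DMSO wells with completed reaction for no effect and substrate without enzyme for full effect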
SENP8 conf-2 = SENP8 (human) inhibition, single concentration confirmation; 1,400 compounds, 15% hits; shares compounds with SENP8 block-1; purified SENP8, Nedd8-AMC/pro-Nedd8 cleavage fluorescence, 30 min; inhibition, % at 25 µM; in the data active means inhibition mostly above about 39%, no sharp cut-off; inactive means mostly below about 34%
* hit, by the source's call; . = no result given; ! = not confirmed by another sample. An excerpt weighted towards active compounds, which were near 2.5% of everything screened.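 How the source made its calls, unless noted: active means mean inhibition above about 50% in the one-dose retest (limit read from the data); inactive means the rest.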

SMILES	SENP8 block-1	SENP1 FRET inh	SENP8 block-2	SENP7 block	SENP6 inh	SENP8 conf-2	others
O=C(O)C1C2c3ccccc3C(=O)C1(C(=O)O)c1ccccc12 (centres undefined)	-3	2	.	.	.	.
O=c1cc(C2CCNCC2)[nH][nH]1	55*	-1	-2	18	6	19
CC(C)COC(=O)N1Cc2ccccc2-n2nncc2C1	16	2	.	.	.	.
O=C1NC(=O)C(Nc2ccc(Cl)c(Cl)c2)C(=O)N1	65*	-2	.	.	.	76*
CNC(=O)Oc1ccccc1C1CCCCC1	6	2	.	.	.	.
COc1cc(C2c3cc(O)c(OC)cc3CC3C(=O)OCC32)ccc1O (centres undefined)	44*	0	.	.	.	5
COc1ccc(N/N=C/c2c(O)n(-c3cccc(C)c3)c(=O)[nH]c2=O)cc1	1	7	-3	-1	-7	.
O=c1[nH]c2ccccc2n1C1CCN(C(CCc2ccccc2)c2nnnn2C2CCCCC2)CC1 (centres undefined)	20	3	.	.	.	.
COc1ccc2c(c1)NP(=S)(c1ccccc1)N2C (centres undefined)	54*	2	.	.	.	28
CN1C(=O)C(Cc2ccsc2)C(=O)N(C)C1=O	47*	0	5	1	0	35
Nc1c2c(nc3sc4c(c13)CCCC4)CCCC2	-10	-2	9	15	16	.
NC(Cc1ccc(F)cc1)c1csc(Nc2ncccn2)n1 (centres undefined)	8	-6	.	.	.	.
CCC1(CCC(C)C)C(=O)NC(=S)NC1=O	4	3	.	.	.	.
O=C(O)c1ccc([N+](=O)[O-])c([N+](=O)[O-])c1	40*	3	.	.	.	32
CCCCC1(CC)COP(=O)(OCC(Cl)(Cl)Cl)OC1 (centres undefined)	2	3	.	.	.	.
CC(=O)OC1CCC2(C)C3CCC4(C)C(OC(C)=O)CCC4C3C(C)C2(O)C1 (centres undefined)	16	2	.	.	.	.
C[C@H]1CC[C@H]2NCCN[C@H]2C1	28	2	-7	-2	7	.
Clc1cccc(Cl)c1NC1=NCCS1	7	1	.	.	.	.
Nc1c([N+](=O)[O-])cc(F)c(N2CCNCC2)c1Br	44*	2	-2	0	-9	7
O=C(O)CC1OCC=C2CN3CCC45C6=CC(=O)C(=O)C([N+](=O)[O-])=C6NC4C1C2CC35 (centres undefined)	112*	19	.	.	.	.
COC1C(O)C(C)OC(OC2CCC3(C)C(CCC4C3C(O)CC3(C)C(C5=CC(=O)OC5)CCC43O)C2)C1O (centres undefined)	12	1	.	.	.	.
COC(=O)C1=C(c2ccc(Cl)c(C(F)(F)F)c2)C[C@@H]2CC[C@H]1N2C(=O)NCc1ccco1	13	-3	-11	-9	-8	.
COc1cc(/C=C2\C[C@H]3[C@@H]4CC=C5C[C@@H](N6CCCC6)CC[C@]5(C)[C@H]4CC[C@]3(C)[C@H]2O)cc(OC)c1OC	0	-41	.	.	.	.
c1ccc2c(NC3=NCCS3)cccc2c1	8	-1	88*	61*	76*	.	SENP8 conf-1=2;SENP6 conf=-2;SENP7 confirm=-3;Casp3 SENP sel=-2;SENP luc ctr=-5
O=[N+]([O-])c1ccccc1CN1CC=C(c2ccc(F)cc2)CC1	44*	-3	-1	-6	7	12
SMILES	SENP8 block-1	SENP1 FRET inh	SENP8 block-2	SENP7 block	SENP6 inh	SENP8 conf-2	others
O=C(O)CC1OCC=C2CN3CCC45c6ccccc6NC4C1C2CC35 (centres undefined)	10	0	-6	7	-10	.
C[C@]12CC[C@H]3[C@@H](CCC4=CC(=O)CC[C@@H]43)[C@@H]1CC[C@@H]2O	-1	0	8	-7	14	.
CCN1CCN(c2cc(N3CCCC3)c([N+](=O)[O-])cc2F)CC1	42*	6	-3	-1	-15	20
CCCC1CCCCC12C(=O)NC(=O)NC2=O (centres undefined)	8	-1	.	.	.	.
O=C(N/N=C/c1c(O)n(C2CC2)c(=S)[nH]c1=O)c1ccccc1O	-235	-29	83*	83*	82*	.	SENP8 conf-1=88*;SENP6 conf=86*;SENP7 confirm=95*;Casp3 SENP sel=87*;SENP luc ctr=25
CNC(=S)N(C)CCc1cc2c(c(OC)c1C=C1C(=O)NC(=O)NC1=O)OCO2	-135	-7	-5	-4	-9	.
OCCOc1ccccc1	46*	-1	3	-4	-5	10
CCN(CC)c1ccc(N=Cc2c(O)n(Cc3ccco3)c(=O)[nH]c2=O)cc1	-7	-32	1	6	-4	.
O=C1CC=C2C3CC4N(CCC45c4ccccc4N1C25)CC3=CCO (centres undefined)	9	-1	.	.	.	.
COc1ccc(CNC(=O)CCC(=O)N2C[C@H]3C[C@H](C2)c2cccc(=O)n2C3)cc1	5	1	-1	2	2	.
COc1ccccc1CCNC(=O)CCC(=O)N1CC2C[C@@H](C1)Cn1c2cccc1=O	46*	0	2	-4	-6	1
CN1CC[C@@]2(C)c3cc(O)ccc3N(C)[C@@H]12	44*!	-5	.	.	.	62*
CN(C)Cc1c[nH]c2ccccc12	41*	-1	-1	-6	-2	2
COc1ccc(OC)c(N2C(=O)NC(=O)/C(=C/c3ccc([N+](=O)[O-])s3)C2=O)c1	63*	8	16	11	55*	.	SENP8 conf-1=-9;SENP6 conf=22;SENP7 confirm=7;Casp3 SENP sel=-5;SENP luc ctr=-6
Cc1ccc(Cn2nc(C(=O)Nc3ccc(Br)cc3)cc2C)cc1	16	3	2	5	-1	.
c1cncc(C2CCCCN2)c1 (centres undefined)	55*	1	-3	0	7	10
C=CC(=O)OCCO	-3	2	.	.	.	.
O=C(CCc1ccccc1)N1C[C@H]2C[C@@H](C1)c1cccc(=O)n1C2	61*	1	-17	-13	-16	29
C=CCN1C(=O)/C(=C\c2ccc(N3CCOCC3)o2)C(=O)NC1=S	27	40*	-3	3	-15	.
NNc1n[nH]c(=S)n1N	42*	1	-2	5	-7	22
COC(=O)C1=C(c2ccc(OCc3ccccc3)cc2)C[C@@H]2CC[C@H]1N2C(=O)NCc1cccc(OC)c1	14	3	-4	1	-4	.
